{"source": "the RNAGym collection of RNA variant scans (doi:10.1002/anie.201605470)", "parents": {"B1": {"name": "Osa-1-4 twister ribozyme (parent)", "chain": "CCGCCUAACACUGCCAAUGCCGGUCCCAAGCCCGGAUAAAAGUGGAGGGGGCGG"}}}
{"variants_of": "B1", "test": "self-cleavage, relative activity (ratio to wild type); higher = more cleavage; co-transcriptional", "how_it_was_run": "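For each read, cleavage status was taken from whether upstream sequence was present. The reads came from an Oryza sativa twister ribozyme of 54 nucleotides, whose DNA template was synthesised with 97 % wild-type base and 1 % of each other base at the 48 positions downstream of the cleavage site. The template was transcribed in vitro at 37 °C for 2 h with co-transcriptional self-cleavage, and the RNA was reverse-transcribed using a template-switching oligonucleotide, PCR-amplified and deep-sequenced. Relative activity is the fraction cleaved normalised to wild type.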"}
{"variant": "C14A C20U", "self-cleavage": 0.16}
{"variant": "C14A C20G", "self-cleavage": 0.03}
{"variant": "C14A C20A", "self-cleavage": 0.12}
{"variant": "C14A G30U", "self-cleavage": 0.62}
{"variant": "C14A G30C", "self-cleavage": 0.03}
{"variant": "C14A G30A", "self-cleavage": 0.02}
{"variant": "G13U G50C", "self-cleavage": 0.02}
{"variant": "G13U G50U", "self-cleavage": 0.03}
{"variant": "G13U G50A", "self-cleavage": 0.03}
{"variant": "C14A G35A", "self-cleavage": 0.12}
{"variant": "C14A G35U", "self-cleavage": 0.09}
{"variant": "C14A G35C", "self-cleavage": 0.05}
{"variant": "G13U U24C", "self-cleavage": 0.03}
{"variant": "G13U U24A", "self-cleavage": 0.01}
{"variant": "G13U U24G", "self-cleavage": 0.02}
{"variant": "G13C G42U", "self-cleavage": 0.01}
{"variant": "G13C G42C", "self-cleavage": 0.02}
{"variant": "G13U G53U", "self-cleavage": 0.02}
{"variant": "G13U G53A", "self-cleavage": 0.03}
{"variant": "G13U G53C", "self-cleavage": 0.01}
{"variant": "C14A C27U", "self-cleavage": 0.04}
{"variant": "C14A C27A", "self-cleavage": 0.07}
{"variant": "C14A C27G", "self-cleavage": 0.03}
{"variant": "C14A G22A", "self-cleavage": 0.08}
{"variant": "C14A G22U", "self-cleavage": 0.05}
{"variant": "C14A G22C", "self-cleavage": 0.02}
{"variant": "G13U U43A", "self-cleavage": 0.02}
{"variant": "G13U U43C", "self-cleavage": 0.03}
{"variant": "G13U U43G", "self-cleavage": 0.04}
{"variant": "G13C G50C", "self-cleavage": 0.02}
{"variant": "G13C G50A", "self-cleavage": 0.03}
{"variant": "G13C G50U", "self-cleavage": 0.02}
{"variant": "G13U G22C", "self-cleavage": 0.01}
{"variant": "G13U G22A", "self-cleavage": 0.03}
{"variant": "G13U G22U", "self-cleavage": 0.02}
{"variant": "G13U G54A", "self-cleavage": 0.03}
{"variant": "G13U G54U", "self-cleavage": 0.04}
{"variant": "G13U G54C", "self-cleavage": 0.02}
{"variant": "G13C U18C", "self-cleavage": 0.04}
{"variant": "G13C U18G", "self-cleavage": 0.05}
{"variant": "G13C U18A", "self-cleavage": 0.03}
{"variant": "C14A G13C", "self-cleavage": 0.02}
{"variant": "C14A G13A", "self-cleavage": 0.03}
{"variant": "C14A G13U", "self-cleavage": 0.02}
{"variant": "C14A C26U", "self-cleavage": 0.05}
{"variant": "C14A C26G", "self-cleavage": 0.02}
{"variant": "C14A C26A", "self-cleavage": 0.05}
{"variant": "G13U G51A", "self-cleavage": 0.02}
{"variant": "G13U G51U", "self-cleavage": 0.02}
{"variant": "G13U G51C", "self-cleavage": 0.01}
{"variant": "G13C U37C", "self-cleavage": 0.03}
{"variant": "G13C U37A", "self-cleavage": 0.02}
{"variant": "G13C U37G", "self-cleavage": 0.04}
{"variant": "C14A G19C", "self-cleavage": 0.04}
{"variant": "C14A G19A", "self-cleavage": 0.1}
{"variant": "C14A G19U", "self-cleavage": 0.07}
{"variant": "C14A C33G", "self-cleavage": 0.01}
{"variant": "C14A C33U", "self-cleavage": 0.06}
{"variant": "C14A C33A", "self-cleavage": 0.03}
{"variant": "C14A G34C", "self-cleavage": 0.05}
{"variant": "C14A G34U", "self-cleavage": 0.05}
{"variant": "C14A G34A", "self-cleavage": 0.07}
{"variant": "G13C U43G", "self-cleavage": 0.03}
{"variant": "G13C U43A", "self-cleavage": 0.03}
{"variant": "G13C U43C", "self-cleavage": 0.02}
{"variant": "C14A C15U", "self-cleavage": 0.05}
{"variant": "C14A C15G", "self-cleavage": 0.05}
{"variant": "C14A C15A", "self-cleavage": 0.07}
{"variant": "G13U G42A", "self-cleavage": 0.02}
{"variant": "G13U G42U", "self-cleavage": 0.01}
{"variant": "G13U G42C", "self-cleavage": 0.01}
{"variant": "G13C G51A", "self-cleavage": 0.02}
{"variant": "G13C G51U", "self-cleavage": 0.02}
{"variant": "G13C G51C", "self-cleavage": 0.01}
{"variant": "G13C G53C", "self-cleavage": 0.01}
{"variant": "G13C G53U", "self-cleavage": 0.02}
{"variant": "G13C G53A", "self-cleavage": 0.02}
{"variant": "C14A G23A", "self-cleavage": 0.05}
{"variant": "C14A G23C", "self-cleavage": 0.02}
{"variant": "C14A G23U", "self-cleavage": 0.02}
{"variant": "G13U G49C", "self-cleavage": 0.01}
{"variant": "G13U G49A", "self-cleavage": 0.01}
{"variant": "G13U G49U", "self-cleavage": 0.01}
{"variant": "C14A C9G", "self-cleavage": 0.06}
{"variant": "C14A C9A", "self-cleavage": 0.03}
{"variant": "C14A C9U", "self-cleavage": 0.06}
{"variant": "C14A G42C", "self-cleavage": 0.05}
{"variant": "C14A G42U", "self-cleavage": 0.03}
{"variant": "C14A G42A", "self-cleavage": 0.05}
{"variant": "C14A C21A", "self-cleavage": 0.08}
{"variant": "C14A C21G", "self-cleavage": 0.03}
{"variant": "C14A C21U", "self-cleavage": 0.09}
{"variant": "G13C U12G", "self-cleavage": 0.56}
{"variant": "G13C U12A", "self-cleavage": 0.03}
{"variant": "G13C U12C", "self-cleavage": 0.03}
{"variant": "G13U G19A", "self-cleavage": 0.03}
{"variant": "G13U G19U", "self-cleavage": 0.04}
{"variant": "G13U G19C", "self-cleavage": 0.01}
{"variant": "C14A C52A", "self-cleavage": 0.1}
{"variant": "C14A C52G", "self-cleavage": 0.13}
{"variant": "C14A C52U", "self-cleavage": 0.13}
{"variant": "G13U G47A", "self-cleavage": 0.02}
{"variant": "G13U G47U", "self-cleavage": 0.02}
{"variant": "G13U G47C", "self-cleavage": 0.01}
{"variant": "G13U G44U", "self-cleavage": 0.04}
{"variant": "G13U G44C", "self-cleavage": 0.03}
{"variant": "G13U G44A", "self-cleavage": 0.03}
{"variant": "G13C G49C", "self-cleavage": 0.01}
{"variant": "G13C G49U", "self-cleavage": 0.01}
{"variant": "G13C G49A", "self-cleavage": 0.01}
{"variant": "G13U G30C", "self-cleavage": 0.01}
{"variant": "G13U G30U", "self-cleavage": 0.01}
{"variant": "G13U G30A", "self-cleavage": 0.01}
{"variant": "G13U G48C", "self-cleavage": 0.01}
{"variant": "G13U G48A", "self-cleavage": 0.01}
{"variant": "G13U G48U", "self-cleavage": 0.01}
{"variant": "G13U U18C", "self-cleavage": 0.03}
{"variant": "G13U U18A", "self-cleavage": 0.03}
{"variant": "G13U U18G", "self-cleavage": 0.05}
{"variant": "C14A G44A", "self-cleavage": 0.07}
{"variant": "G13U G45U", "self-cleavage": 0.02}
{"variant": "G13U G45A", "self-cleavage": 0.02}
{"variant": "G13U G45C", "self-cleavage": 0.01}
{"variant": "G13C G48A", "self-cleavage": 0.01}
{"variant": "G13C G48U", "self-cleavage": 0.01}
{"variant": "G13C G48C", "self-cleavage": 0.02}
{"variant": "G13U G34A", "self-cleavage": 0.02}
{"variant": "G13U G34C", "self-cleavage": 0.03}
{"variant": "G13U G34U", "self-cleavage": 0.03}
{"variant": "C14A C32A", "self-cleavage": 0.05}
{"variant": "C14A C32G", "self-cleavage": 0.03}
{"variant": "C14A C32U", "self-cleavage": 0.03}
{"variant": "G13U G23C", "self-cleavage": 0}
{"variant": "G13U G23A", "self-cleavage": 0.02}
{"variant": "G13U G23U", "self-cleavage": 0.02}
{"variant": "C14A C31U", "self-cleavage": 0.04}
{"variant": "C14A C31A", "self-cleavage": 0.03}
{"variant": "C14A C31G", "self-cleavage": 0.02}
{"variant": "G13U", "self-cleavage": 0.03}
{"variant": "G13U G35U", "self-cleavage": 0.03}
{"variant": "G13U G35A", "self-cleavage": 0.03}
{"variant": "G13U G35C", "self-cleavage": 0.03}
{"variant": "C14A", "self-cleavage": 0.13}
{"variant": "G13C U24C", "self-cleavage": 0.03}
{"variant": "G13C U24A", "self-cleavage": 0.02}
{"variant": "G13C U24G", "self-cleavage": 0.01}
{"variant": "C14A C25A", "self-cleavage": 0.05}
{"variant": "C14A C25U", "self-cleavage": 0.07}
{"variant": "C14A C25G", "self-cleavage": 0.02}
{"variant": "G13U U12C", "self-cleavage": 0.05}
{"variant": "G13U U12G", "self-cleavage": 0.14}
{"variant": "G13U U12A", "self-cleavage": 0.02}
{"variant": "G13C G54A", "self-cleavage": 0.03}
{"variant": "G13C G54U", "self-cleavage": 0.04}
{"variant": "G13C G54C", "self-cleavage": 0.02}
{"variant": "G13C G47U", "self-cleavage": 0.02}
{"variant": "G13C G47C", "self-cleavage": 0.01}
{"variant": "G13C G47A", "self-cleavage": 0.02}
{"variant": "G13C G44C", "self-cleavage": 0.03}
{"variant": "G13C G44A", "self-cleavage": 0.02}
{"variant": "G13C G44U", "self-cleavage": 0.03}
{"variant": "G13C G45C", "self-cleavage": 0.01}
{"variant": "G13C G45A", "self-cleavage": 0.02}
{"variant": "G13C G45U", "self-cleavage": 0.01}
{"variant": "G13U U37G", "self-cleavage": 0.04}
{"variant": "G13U U37A", "self-cleavage": 0.02}
{"variant": "G13U U37C", "self-cleavage": 0.03}
